# Source: PubChem BioAssay (Johns Hopkins Ion Channel Center)
# In the library only some 3.7% were active in any assay of this set; here they are far more common.
# KCNK9 inh: KCNK9 potassium channel inhibitors, primary screen, HEK293 cells, thallium flux; Potassium channel subfamily K member 9 (Homo sapiens), Q9NPC2; FluxOR thallium flux fluorescence; stronger effect = lower value; B-score at 10 µM; 310,000 compounds, 1.2% hits;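 active = ratio B-score over 3 SD below the library mean, with starting fluorescence within 5 SD of its mean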;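 note: negative B-score means less thallium flux so channel inhibition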
# Target sequence (Q9NPC2 whole entry, looked up): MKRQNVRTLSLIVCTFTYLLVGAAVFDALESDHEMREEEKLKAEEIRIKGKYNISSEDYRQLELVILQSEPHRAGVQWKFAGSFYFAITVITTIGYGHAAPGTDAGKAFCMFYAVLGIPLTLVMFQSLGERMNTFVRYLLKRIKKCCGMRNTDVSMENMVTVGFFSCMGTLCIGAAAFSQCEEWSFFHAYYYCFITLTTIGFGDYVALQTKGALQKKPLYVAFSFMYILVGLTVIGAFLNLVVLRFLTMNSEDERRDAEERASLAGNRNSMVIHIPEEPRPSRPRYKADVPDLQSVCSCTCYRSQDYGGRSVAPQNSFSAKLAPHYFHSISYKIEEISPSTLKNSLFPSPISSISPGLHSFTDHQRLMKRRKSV
# KCNQ1 act: potentiators or activators of KCNQ1 channel, primary screen, cell-based, thallium flux, high-throughput; 310,000 compounds, 0.35% hits; Potassium voltage-gated channel subfamily KQT member 1 (Homo sapiens), P51787; CHO-K1 KCNQ1, thallium flux FluxOR fluorescence; stronger effect = higher value; B-score at 10 µM;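 active = fluorescence ratio B-score, a plate-corrected score, at least three library SD, with initial intensity B-score within 5 SD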
#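 Assay system: stable KCNQ1 CHO-K1 line; medium: assay buffer, equal DMSO in all wells; timing: 90 min dye loading and 20 min compound exposure, both at room temperature; technique: kinetic FluxOR thallium fluorescence, 10-s 1-Hz baseline, 110-s post-stimulus read; read-out basis: B score of baseline-normalized fluorescence ratio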
# Kir21 block: inhibitors of mouse Kir2.1 inward-rectifier potassium channel | Inward rectifier potassium channel 2 (Mus musculus), P35561 | B-score at 10 µM | 310,000 compounds, 0.85% hits | HEK293-Kir2.1, FluxOR thallium flux fluorescence; stronger effect = lower value;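 active = fluorescence ratio B-score at or below minus 3 SD of library scores, with starting-brightness B-score within 2 SD, cut at about -4.2 in these data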;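 note: channel flux triggered by added potassium and thallium sulfate stimulus; B-score of peak minus minimum fluorescence over baseline after thallium stimulus; more negative B-score means stronger Kir2.1 block with less thallium influx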
# hERG protect: hERG rescue from dofetilide block, primary screen, cell-based, CHO-hERG, FluxOR thallium flux, dofetilide IC70; dofetilide IC70 present; activation (rescue from dofetilide block), less the hit threshold, % at 10 µM; 310,000 compounds, 0.51% hits; AID 1511, 2009;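 active = activation above the mean of controls blocked by dofetilide plus 5 SD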;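 note: thallium influx through hERG after potassium depolarization seen as dye fluorescence rise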
# KCNQ1 block: inhibitors of human KCNQ1 channel, primary screen, cell-based, thallium flux, high-throughput. 310,000 compounds, 1.3% hits. B-score at 10 µM. AID 2642, 2010. CHO-K1 KCNQ1, FluxOR thallium flux fluorescence; stronger effect = higher value;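 active = compounds whose thallium flux B-score, printed positive for inhibition, exceeds three library SD while starting fluorescence stays within three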;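 note: channel opened by potassium depolarization with thallium stimulus after 20 min compound exposure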
# KCNK3 block: human KCNK3 channel inhibitors, primary screen, CHO cells, FluxOR thallium flux, B-score; FluxOR fluorescence; stronger effect = lower value; B-score at 10 µM; 340,000 compounds, 0.84% hits;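 active = B-score under library mean minus 4 SD, starting fluorescence ratio at most library mean plus 5 SD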;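 note: more negative B-score means stronger inhibition of thallium flux through KCNK3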
# KCNK3 confirm: retest of human KCNK3 channel inhibitors, confirmation, CHO cells, FluxOR thallium flux, triplicate. ratio percent of control, % at 10 µM. shares compounds with KCNK3 block. FluxOR fluorescence; 0% buffer, 100% carvedilol maximal block. AID 651638, 2012. 2,400 compounds, 99% hits;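 active = ratio percent of control, averaged over triplicates, above buffer control mean plus 5 SD, cut at about 64% in these data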;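 note: ratio is the fluorescence rise from min to max over baseline after thallium stimulus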
# KCNK3 uninduced: thallium flux inhibition in non-induced cells, primary screen, counter-screen for KCNK3 inhibitor project, cell-based, non-induced KCNK3 line, FluxOR thallium, triplicate | shares compounds with KCNK3 block | non-induced KCNK3 parental cells; stronger effect = lower value | thallium flux ratio (lower = more inhibition) at 10 µM | 2,400 compounds, 40% hits | AID 651747, 2012;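 active = thallium flux ratio, averaged over three wells, more than 5 SD below the buffer control mean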;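 note: host cells are CHO cells without KCNK3 induction; ratio is peak minus trough fluorescence over baseline then normalized to buffer controls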
# Numbers without * were called inactive; i = inactive; . = no result shown.
SMILES,KCNK9 inh,KCNQ1 act,Kir21 block,hERG protect,KCNQ1 block,KCNK3 block,KCNK3 confirm,KCNK3 uninduced
CCOc1ccc(C(=O)n2cc(C(=O)OC)c3ccccc32)cc1,i,i,-0.83,-3,i,-10*,116*,0.15*
Cc1ccc(-c2[nH]ncc2C(=O)c2ccccc2C)c(O)c1,i,i,-1.3,-3,i,i,.,.
C1CCc2c(c(N3CCOCC3)nc3sc4c(N5CCOCC5)nnnc4c23)C1,.,.,.,.,.,i,.,.
COc1ccccc1/C=C/C(=O)OCC(=O)NC1CCS(=O)(=O)C1 (configuration not stated),.,.,.,.,.,i,.,.
CCCCN=C1CC(C)(C)CC(=O)/C1=C(/O)CCC,i,i,-0.33,-10,i,-11*,100*,i
CCOc1cc(/C=C2\C(=O)ON=C2c2ccccc2)cc(Br)c1O,i,i,-7.3*,-32,6*,-8.8*,135*,0.098*
Cc1ccc(CNC(=O)NCc2ccccc2)cc1,i,i,0.54,-5,i,i,.,.
COc1cccc(NC(=O)CN(C)C(=O)/C=C/c2cn(-c3ccccc3)nc2-c2ccc(C)cc2)c1,i,i,-1.7,-28,10*,-8.7*,92*,i
COC(=O)CSc1nc(Cc2ccccc2)nc2ccccc12,i,i,-2.8,-29,i,-8.7*,119*,i
O=C(COC(=O)c1ccccc1-c1ccccc1[N+](=O)[O-])c1ccccc1,i,i,2.9,-4,i,-11*,92*,i
COc1ccc(-c2csc3nc(-c4cccnc4)nc(Cl)c23)cc1OC,i,i,0.08,-15,i,-8.7*,101*,0.15*
COCCCNC(=S)NNC(=O)c1cc(C2CC2)nc2ccccc12,i,i,-1.4,-5,i,i,.,.
CCC(C)Oc1cccc(C(=O)Nc2ccccc2N2CCOCC2)c1 (configuration not stated),i,i,1.4,-16,i,-9.8*,125*,0.15*
O=c1oc2cc(Oc3c([N+](=O)[O-])cc(C(F)(F)F)cc3[N+](=O)[O-])ccc2c2c1CCCC2,i,i,-3.5,-21,11*,-9.7*,136*,0.14*
Cc1cc(C(=O)OCC(=O)Nc2nc(-c3ccccc3)cs2)c(C)o1,i,i,-2.6,-4,i,i,.,.
CCCN1CCC(=O)N(CCOc2ccccc2)CC1,i,i,-1.9,-10,i,i,.,.
CCN(C(=O)C1CCCN(c2ncnc3c2nc2n3CCCCC2)C1)c1cccc(Cl)c1 (configuration not stated),i,i,-0.89,-17,i,-12*,89*,i
C/C(=N\NC(=O)c1nn(C)c(C)c1Br)c1ccc(NC(=O)c2ccc(C)s2)cc1,i,i,0.04,-6,i,-8.8*,101*,i
CC(C)n1nnc(-c2ccc(OCc3ccccc3F)cc2)n1,-7.9*,i,0.15,-7,i,-9.1*,99*,i
Cc1ccc(S(=O)(=O)N2CCCCC2)cc1C(=O)N(C)CC(=O)Nc1ccc(Cl)c(C(F)(F)F)c1,i,i,-0.22,-15,i,i,.,.
COc1ccc(CNc2oc(Cc3cccc4ccccc34)nc2C#N)cc1,i,i,-2.2,-9,i,-14*,91*,0.15*
COc1ccc(C(=O)CC(Nc2ccc([N+](=O)[O-])cc2)c2ccc(Cl)cc2)cc1 (configuration not stated),-6.7*,i,-0.89,-19,12*,-9.1*,132*,0.14*
Cc1ccc(-c2csc3ncnc(N4CCN(Cc5ccccc5)CC4)c23)cc1,i,i,-0.13,-11,i,-11*,119*,i
O=C(CCSc1ccccc1)Nc1nc2c(s1)COc1ccccc1-2,i,i,2.4,-21,i,-9.4*,105*,i
Cc1cccc(-c2noc(CN(C(=O)c3c(-c4ccccc4Cl)noc3C)C(C)C)n2)c1,.,.,.,.,.,-12*,113*,i
SMILES,KCNK9 inh,KCNQ1 act,Kir21 block,hERG protect,KCNQ1 block,KCNK3 block,KCNK3 confirm,KCNK3 uninduced
CSc1ccc(CNC(=O)CCn2ccc3cc(S(=O)(=O)N4CCCC4)ccc32)cc1,i,i,-0.84,-5,i,-9.9*,119*,0.16*
COc1ccccc1C(=O)NC(CCSC)C(=O)NNC(=O)c1ccccc1O (configuration not stated),.,.,.,.,.,i,.,.
COc1ccc2cc(C(=O)C3CCCN(Cc4cccc(C)n4)C3)ccc2c1 (configuration not stated),i,i,-2.5,-10,i,i,.,.
COc1ccccc1OCC(=O)NNC(=O)c1c(-c2ccccc2Cl)noc1C,i,i,-0.01,-3,i,i,.,.
Cc1ccccc1Oc1cc(NC(=O)CCCn2nc(C)c([N+](=O)[O-])c2C)cc([N+](=O)[O-])c1,i,i,1.3,-7,i,-9.3*,119*,i
COc1cccc(C(=O)NNC(=O)c2ccccc2)c1,i,i,-0.05,-6,i,i,.,.
CCOC(=O)C1=C(C)N=c2s/c(=C\c3cccc(OCC(=O)O)c3)c(=O)n2C1c1ccccc1 (configuration not stated),i,i,-0.89,-10,i,i,.,.
CN(Cc1cccc([N+](=O)[O-])c1)Cc1cccc2ccccc12,-6.8*,i,-0.43,-5,6*,-11*,114*,0.15*
c1ccc(OCCOc2ncnc3ccccc23)cc1,i,i,-1.5,-11,i,i,.,.
O=C1CN(C(=O)NCC(=O)N2CCCC2)c2ccccc2N1,i,i,0.01,-6,i,i,.,.
O=C(COC(=O)c1ccccc1[N+](=O)[O-])c1ccc2c(c1)OCO2,i,i,-0.1,-14,i,i,.,.
CCOC(=O)C1CCCN(S(=O)(=O)CCNC(=O)c2ccc3c(c2)OCO3)C1 (configuration not stated),i,i,0.02,-14,i,i,.,.
